Only some compounds are listed: those with a hit (about 5.7% of all), similar ones and a draw of the others.
Beta apoptosis: beta cell apoptosis inhibition; INS-1E cytokine-induced death, ATP luminescence, 48 h; percent of positive-control rescue, neutral wells zero; protection from apoptosis, % (no concentration beside the values); 300,000 tested, 0.8% active;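 active means Every replicate reaches about 75%, or at least half do and their mean reaches it too, limit read from the data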;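 further: 0% = cytokine-treated negative control wells and 100% = positive control rescue; higher means more ATP so stronger rescue from cytokine killing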
T cruzi inh: blocks replication of Trypanosoma cruzi; inhibition, % (concentration not given with the values); T. cruzi beta-gal in NIH3T3, luminescence, 90 h; 300,000 tested, 1.4% active;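 active means mean inhibition across valid replicates above about 55%, limit read from the data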;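 further: signal also drops with host cell toxicity which is not excluded here; 0% = plate median of DMSO wells and 100% = zero luminescence signal; higher percent means less beta-gal luminescence so fewer parasites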
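System: mouse NIH/3T3 fibroblasts infected with β-gal-expressing T. cruzi Tulahuen C4 / Input: NIH/3T3 cells, 5,000 per well / Buffer or medium: Low-serum DMEM with 2% FBS / Probe or stimulus: 5000 reporter trypomastigotes per well / Schedule: ≥90 h infection period, 3 h prior cell attachment / Measured by: GalScreen luminescence, 60 min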
SKKanGAS inh: SKKanGAS growth inhibition | 300,000 tested, 1.3% active | inhibition, % at 7.5 µM | S. pyogenes SKKanGAS, kanamycin growth, BacTiter-Glo, 6 h;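 active means mean replicate score, as percent of positive control median, at least 50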;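 further: strain carries kanamycin resistance gene driven by streptokinase promoter and grows in 40 µg/ml kanamycin; loss of luminescence reflects streptokinase promoter inhibition or plain growth inhibition; 0% = median of DMSO wells and 100% = positive control at its reference dose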
Calb FLC: affects C. albicans growth with fluconazole. growth inhibition, % (test concentration not listed). C. albicans CaCi-2 (fluconazole-resistant clinical isolate) + fluconazole, Alamar Blue growth, 48 h. 300,000 tested, 0.57% active. AID 1979;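 active means growth inhibition above about 58% in most replicates, limit read from the data, passing the limit was not always enough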;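 further: all wells also contain fluconazole at 8 µg/ml as a sub-toxic cotreatment; 0% = median of DMSO wells and 100% = median of geldanamycin control wells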
Mdm2 MdmX PPI: human Mdm2/MdmX binding inhibition; O15151+Q00987; SaOS-2 split-luciferase Mdm2/MdmX complementation, luminescence; inhibition, % at 8 µM; 330,000 tested, 3% active;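 active means inhibition of at least 50% at 8 µM in the primary screen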
Target sequence (O15151 whole entry, looked up): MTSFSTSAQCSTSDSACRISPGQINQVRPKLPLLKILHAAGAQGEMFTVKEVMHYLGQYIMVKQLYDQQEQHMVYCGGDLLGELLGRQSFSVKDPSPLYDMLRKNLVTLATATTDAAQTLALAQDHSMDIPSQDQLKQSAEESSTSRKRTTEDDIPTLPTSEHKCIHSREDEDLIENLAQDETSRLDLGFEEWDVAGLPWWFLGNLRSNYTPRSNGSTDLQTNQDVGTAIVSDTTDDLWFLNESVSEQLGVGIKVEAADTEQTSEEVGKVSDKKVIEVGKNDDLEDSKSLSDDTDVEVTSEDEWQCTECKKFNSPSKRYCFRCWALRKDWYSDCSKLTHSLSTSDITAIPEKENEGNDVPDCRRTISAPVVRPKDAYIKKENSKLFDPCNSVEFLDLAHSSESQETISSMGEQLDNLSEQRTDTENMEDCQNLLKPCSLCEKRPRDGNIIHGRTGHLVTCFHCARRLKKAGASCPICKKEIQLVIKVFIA
Target sequence (Q00987 whole entry, looked up): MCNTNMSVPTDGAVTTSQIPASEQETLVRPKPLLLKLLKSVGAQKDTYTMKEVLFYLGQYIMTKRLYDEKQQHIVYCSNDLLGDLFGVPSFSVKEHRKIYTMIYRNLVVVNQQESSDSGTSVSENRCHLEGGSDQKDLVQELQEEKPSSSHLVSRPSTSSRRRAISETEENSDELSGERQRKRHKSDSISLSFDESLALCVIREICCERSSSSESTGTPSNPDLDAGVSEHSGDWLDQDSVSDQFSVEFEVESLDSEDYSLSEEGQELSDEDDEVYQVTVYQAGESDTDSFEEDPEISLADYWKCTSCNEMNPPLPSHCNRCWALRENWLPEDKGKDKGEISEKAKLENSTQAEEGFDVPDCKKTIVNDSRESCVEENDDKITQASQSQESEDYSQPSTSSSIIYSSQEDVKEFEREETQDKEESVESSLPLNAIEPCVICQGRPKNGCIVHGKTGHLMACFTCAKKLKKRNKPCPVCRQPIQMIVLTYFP
CSC inhib: cancer stem cell inhibition | AID 2717 | inhibition, % at 7.5 µM | cancer stem cell-like cells viability, luminescence | 300,000 tested, 1.1% active; in the data active means inhibition above about 75%; tested in HMLE shEcad cells
Mdm2 MdmX conf: human Mdm2/MdmX binding inhibition, confirmed. shares compounds with Mdm2 MdmX PPI. luminescent assay. inhibition, % at 8 µM. 10,000 tested, 55% active; in the data active means inhibition above about 40%
FLuc counter: inhibits full-length luciferase, flagging false Mdm2/MdmX hits | inhibition, % at 8 µM | shares compounds with Mdm2 MdmX PPI | AID 504607 | 6,200 tested, 77% active | SaOS-2 full-length luciferase counterscreen, luminescence;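 active means mean inhibition at 8 µM reaching about 37%, which flags the compound as non-specific, limit read from the data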;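 further: p53-null SaOS-2 cells with luciferase driven by a doxycycline-inducible promoter; compound on cells about two nights before reading with doxycycline added after day one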
An asterisk follows results filed as active; ? = inconclusive; . = no result shown.

SMILES | Beta apoptosis | T cruzi inh | SKKanGAS inh | Calb FLC | Mdm2 MdmX PPI | CSC inhib | Mdm2 MdmX conf | others
CCOC(=O)c1ccc(N=Nc2c(C)[nH]n(-c3ccccc3)c2=O)cc1 | -15.6 | -9.1 | -4.9 | -2.5 | 8.7 | -3.3 | .
Cc1ccc(C)c(Cn2nnc3c(=O)[nH]c(C(=O)NCc4ccco4)nc32)c1 | -0.6 | 7.8 | 21.1 | -0.3 | -1.4 | . | .
CCN(C(=O)COC(=O)c1oc2ccc(OC)cc2c1C)C1CCS(=O)(=O)C1 (configuration not stated) | . | . | . | . | 16.6 | . | .
COc1cc2cncc(Cc3ccc(Cl)cc3)c2cc1OC | -9.6 | . | . | . | 68.6* | 0.5 | 65.3* | FLuc counter=26.2
Cc1c(CCOC(=O)C23CC4CC(CC(C)(C4)C2)C3)sc[n+]1CC(=O)c1ccccc1 | 54.3 | 21.7 | 11.5 | 15.0 | 54.2* | -6.8 | 25.6
CN(C(=O)c1cccc(NC(=O)Cc2cccc([N+](=O)[O-])c2)c1)C1CCCC1 | -7.4 | . | . | . | 5.5 | . | .
CCCS(=O)(=O)Nc1ccc(N2CCCCC2)c(S(=O)(=O)Nc2ccccc2OC)c1 | . | . | . | . | 16.5 | . | .
CCCCC(=O)Nc1ccc(C(=O)NNC(=O)c2ccc(C)c(Br)c2)cc1 | 2.4 | -2.6 | 1.8 | 5.7 | 65.1* | . | 30.9 | FLuc counter=43.4*
CCC(=O)NC(c1ccc(C)cc1)c1ccc2cccnc2c1O (configuration not stated) | 5.6 | 57.1* | 71.3* | 0.3 | 79.3* | -2.4 | 86.3* | FLuc counter=23.7
CCCCN1/C(=C/c2cccc[n+]2C)Sc2cc(NC(C)=O)ccc21 | 25.2 | 13.5 | 0.3 | -15.1 | 10.0 | -10.9 | .
Cc1ccc(C)c(NC(=O)C2CCN(S(=O)(=O)c3ccc4c(c3)NC(=O)CO4)CC2)c1 | 0.3 | -1.6 | -2.3 | -3.7 | 12.6 | 2.1 | .
CCOC(=O)C(Cc1ccc(NC(=O)/C(=C/c2ccc(OC(C)=O)cc2)NC(C)=O)cc1)N1C(=O)c2ccccc2C1=O (configuration not stated) | -1.8 | 2.2 | -4.0 | 3.4 | 18.3 | -6.5 | .
Cc1cccn2c(=O)c3cc(C(=O)NCCC4=CCCCC4)n(C)c3nc12 | 2.0 | -0.2 | 5.8 | -9.1 | 55.4* | -1.2 | 11.5
Cc1ccc(-c2nnc(N3CCC(C)CC3)c3ccccc23)cc1 | 6.6 | 42.3 | 9.7 | 64.8 | 13.3 | 7.4 | .
CCc1sc(N(C(=O)Cc2ccccc2)c2ccccc2)nc1-c1ccccc1 | 1.7 | 13.9 | 24.8 | -4.7 | 25.0 | 3.3 | .
CCCCN1/C(=C/c2ccc3ccccc3[n+]2CC)Sc2ccccc21 | . | 62.7* | -13.7 | ? | 77.1* | . | 76.3* | FLuc counter=32.5
COC(=O)/C=C/c1ccccc1CN1[C@@H](CC(=O)OC)c2ccccc2S1(=O)=O | -6.3 | . | . | . | 5.0 | -0.4 | .
Cc1cccc(NS(=O)(=O)c2ccc(-c3cnc(C4CC4)o3)cc2)c1C | . | 27.4 | 4.4 | -2.7 | 84.9* | . | 65.5* | FLuc counter=75.6*
O=C(CCC1CCCN(C(=O)c2ccncc2)C1)NCc1ccc(F)c(F)c1 (configuration not stated) | -1.2 | -3.1 | 3.9 | -5.6 | 14.1 | 35.5 | .
COc1ccc(-c2nnc(Sc3nc4ccccc4o3)c3ccccc23)cc1 | -3.0 | 17.4 | 2.7 | ? | 66.2* | 41.8 | 42.3* | FLuc counter=67.9*
COc1ccc(N=c2cc(-c3ccc(OC)cc3)oc3ccccc23)cc1 | 22.5 | 39.6 | 5.9 | 13.5 | 7.9 | -4.2 | .
CCCNC(=O)CN1C(=O)c2ccccc2Sc2ncccc21 | -2.2 | -4.6 | 1.5 | -2.6 | 15.6 | -3.4 | .
CCCCCc1cc(=O)oc2c(C(CCN3CCCCC3)c3ccc(OC)cc3)c(OC)cc(OC)c12 (configuration not stated) | 47.2 | 41.6 | 5.7 | 11.0 | 96.4* | 96.5* | 31.4 | FLuc counter=44.0*
CC(C)(C)c1ccc(S(=O)(=O)N2CCN(CC(O)CN3CCOCC3)CC2)cc1 (configuration not stated) | -2.0 | . | . | . | 0.0 | -6.8 | .
O=C(CCC(=O)c1ccc(Cl)s1)Nc1ncccc1O | -0.1 | . | . | . | 19.8 | . | .
SMILES | Beta apoptosis | T cruzi inh | SKKanGAS inh | Calb FLC | Mdm2 MdmX PPI | CSC inhib | Mdm2 MdmX conf | others
O=C(c1cccc(Cl)c1)N(Cc1ccco1)C1CCS(=O)(=O)C1 (configuration not stated) | -7.9 | 2.2 | -5.1 | 1.8 | 1.4 | 1.6 | .
CC(=O)c1sc2c(c1OC(=O)c1ccc(Cl)cc1Cl)c(=O)n(-c1ccccc1)c(=S)n2-c1ccccc1 | -0.9 | 7.5 | 14.7 | -7.6 | 94.5* | 67.2 | 92.4* | FLuc counter=12.1
N#C/C(=C(/O)COC(=O)CSc1ccc2ccccc2c1)c1nc2ccccc2[nH]1 | -2.9 | -11.9 | 2.1 | 38.9 | 51.3* | -1.5 | 1.1
Clc1cccc(OCCN2CCN(CCOc3cccc(Cl)c3)CC2)c1 | 20.3 | 50.9 | 1.8 | -32.4 | 68.9* | 36.2 | 35.2
COc1cc(/C=C2\COC/C(=C\c3cc(OC)c(OC)c(OC)c3)C2=O)cc(OC)c1OC | . | 10.5 | -6.1 | 11.7 | . | . | .
CCCC(=O)N(c1ccc2oc(C)c(C(C)=O)c2c1)S(=O)(=O)c1ccc(C)c([N+](=O)[O-])c1 | -12.0 | -37.6 | -2.4 | -8.1 | 28.7 | 7.3 | .
CCOc1ccc2nc(Cl)c(C3CC(c4ccccc4)=NN3C(=O)c3ccco3)cc2c1 (configuration not stated) | 3.9 | -0.7 | 2.9 | 5.3 | 56.5* | 34.0 | 7.8
FC(F)(F)c1nnc(-c2ccccc2)nc1Sc1ccccc1 | 5.2 | 15.6 | 16.5 | 0.4 | 52.4* | 43.9 | 18.4
O=C(C[n+]1cc(-c2ccccc2)n2c1CCCCC2)c1ccc(Cl)cc1 | 3.8 | 37.9 | -10.2 | ? | 7.6 | 3.2 | .
CC(NC(=O)Nc1ccccc1Cl)c1ccc2c(c1)OCO2 (configuration not stated) | 0.9 | 10.2 | 3.0 | 3.4 | 6.5 | 21.0 | .
COCCCNC(=O)CCN1N=C(c2ccccc2)CCC1=O | 0.3 | -0.6 | 0.3 | 4.2 | 15.5 | -7.9 | .
O=C(Nc1ccc(Cl)cc1)Nc1nnc(CSCc2ccccc2)s1 | 32.3 | 10.4 | -14.1 | -15.1 | 57.6* | 24.0 | 23.4
COc1ccc(/C=N/NC(=O)c2csc(-n3nc(C)cc3C(F)(F)F)n2)cc1 | 0.8 | -7.2 | 5.8 | ? | 50.2* | 54.5 | 48.5* | FLuc counter=69.9*
C=CCNC(=O)c1ccc(CN(c2ccc(OCC)cc2)S(=O)(=O)c2ccc(C)cc2)cc1 | -1.1 | 38.0 | 4.8 | 4.1 | 50.0 | 64.1 | 39.8 | FLuc counter=49.6*
Cc1n[nH]c(=O)c2c(NC(=O)CSc3nn(-c4ccccc4)c(=S)s3)oc(C)c12 | -3.1 | -6.5 | 2.0 | -12.0 | 20.0 | 7.2 | .
CC1(C)CC(NC(=O)c2ccccc2)CC(C)(C)N1 | -8.5 | -1.0 | -1.8 | -8.5 | 10.3 | -10.8 | .
Cc1cc(/C=N/Nc2nc(N)ncc2[N+](=O)[O-])c(C)n1-c1ccccc1F | 0.1 | -5.5 | 3.9 | 4.1 | 73.7* | 4.3 | 84.2* | FLuc counter=49.6*
